High-throughput results as filed in PubChem BioAssay.
An excerpt weighted towards active compounds, which were near 2.3% of everything screened.
Tn7 DDE FP – inhibitors of Tn7 peptide binding to human fibrin DD(E); P02675; inhibition, % at 8.3 µM; FP displacement of FITC-Tn7 peptide from fibrin DD(E); 0% = median of compound wells per plate; 0.13% of 370,000 active;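 active = inhibition above the mean of compounds falling within the control limits plus 3 SD of them, cut at about 14% in these data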;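 note: 0% = plate median of compound wells and 100% = 10 µM Aha-Tn7 peptide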
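assay system = human clot-derived fibrin DD(E) complex | quantity = Fibrin-DD(E) at 2 µM final | timing = 10 min preincubation, 3 h with tracer, room temperature | signal = fluorescence polarization | measure = percent inhibition | benchmarks = high control wells with 10 µM unlabelled Aha-Tn7 peptide (full inhibition) | replicates = singlicate testing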
PLCb3 inh – inhibitors of human phospholipase C beta3 | Purified PLC-beta3, fluorogenic substrate, fluorescence | inhibition, % at 12.2 µM | 0.18% of 370,000 active | AID 720704; in the data active = inhibition above about 11%;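 note: 0% = median of compound wells on plate and 100% = full blocker control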
ADAM17 inh – ADAM17 inhibition, QFRET primary screen; P78536; recombinant ADAM17, EDANS/DABCYL FRET peptide cleavage; inhibition, % at 6.95 µM; 0.83% of 370,000 active; AID 720648;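 active = inhibition above the mean of compounds lying between control limits plus 3 SD, set per campaign, cut at about 8.5% in these data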;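 note: 0% = DMSO-only wells as the low control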
PLCg1 inh – blocks human PLC-gamma1 enzyme activity; purified PLC-gamma1, fluorogenic substrate, fluorescence; inhibition, % at 12.2 µM; 0.84% of 370,000 active; in the data active = inhibition above about 9.5%
ADAM10 inh – ADAM10 inhibition, QFRET primary screen | O14672 | recombinant ADAM10, EDANS/DABCYL FRET peptide cleavage, 3 h | inhibition, % at 7 µM | 0.62% of 370,000 active;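 active = inhibition above a per-campaign cutoff equal to the mean of compounds falling between control-based bounds plus 3 SD, cut at about 20% in these data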;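 note: 0% = DMSO wells while the 100% control is not disclosed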
DDE Tn6 FP inh – inhibitors of Tn6 peptide binding to human fibrin DD(E); Fibrin DD(E) TRITC-Tn6 fluorescence polarization displacement; inhibition, % at 8.3 µM; 0.21% of 370,000 active; AID 720509;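 active = inhibition above a per-campaign cutoff: mean of compounds within control limits plus 3 SD, cut at about 15% in these data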;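 note: 0% = median of all compound wells on the plate and 100% = blocking peptide control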
ADAM10 counter – inhibits human ADAM10 in ADAM17 exosite counter-screen | shares compounds with ADAM17 inh | recombinant ADAM10, EDANS/DABCYL FRET peptide cleavage, 3 h | inhibition, % at 6.95 µM | 47% of 2,900 active;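 active = mean inhibition over the triplicate runs exceeds the activity threshold set in the earlier primary screen, cut at about 20% in these data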;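 note: 0% = DMSO wells and 100% = marimastat wells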
ADAM17 confirm – confirmation of inhibitors of human ADAM17; inhibition, % at 6.95 µM; 65% of 2,900 active; recombinant ADAM17, EDANS/DABCYL QFRET peptide cleavage; shares compounds with ADAM17 inh;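 active = mean inhibition across replicates above the hit cutoff set in the primary screen, cut at about 8.5% in these data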;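 note: 0% = DMSO wells and 100% = marimastat wells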
* = called active by the depositor.

Cc1csc(-c2cnn(-c3ccccc3)c2NC(=O)c2ccc(C(F)(F)F)cc2)n1 was read as Tn7 DDE FP -9.5, PLCb3 inh 0.7, ADAM17 inh 9.3*, PLCg1 inh 2.3, ADAM10 inh 12.6, DDE Tn6 FP inh 1.0, ADAM10 counter 17.8 and ADAM17 confirm 11.2*.
Cc1ccc(NS(=O)(=O)c2cc([N+](=O)[O-])ccc2NNC(=S)Nc2cc(C)ccc2C)c(C)c1 was read as Tn7 DDE FP -7.2, PLCb3 inh 4.7, ADAM17 inh 10.1*, PLCg1 inh 4.6, ADAM10 inh 20.0*, DDE Tn6 FP inh -5.3, ADAM10 counter 33.6* and ADAM17 confirm 22.0*.
`O=[N+]([O-])c1ccccc1S(=O)(=O)N1CCC(c2cn3ccccc3n2)CC1` gave Tn7 DDE FP -6.2, PLCb3 inh -9.0, ADAM17 inh -2.1, PLCg1 inh -4.2, ADAM10 inh -10.5 and DDE Tn6 FP inh 1.1.
For Cc1ccc(NC(=S)c2nc3ccccc3[nH]2)cc1 the results were Tn7 DDE FP 4.8, PLCb3 inh 6.0, ADAM17 inh 4.1, PLCg1 inh 5.2, ADAM10 inh 13.9 and DDE Tn6 FP inh -2.1.
`CCN(CC)C1Oc2cc3c(cc2C(c2cc(OC)c(OC)c(OC)c2)C1C)OCO3` (centres undefined) gave Tn7 DDE FP -0.2, PLCb3 inh -1.0, ADAM17 inh 9.9*, PLCg1 inh 4.8, ADAM10 inh 9.1, DDE Tn6 FP inh 2.2, ADAM10 counter 11.0 and ADAM17 confirm 9.9*.
For Cc1cc(C)cc(NC(=O)Nc2ccc(-n3ccc(C(F)(F)F)n3)cc2)c1 the results were Tn7 DDE FP 6.3, PLCb3 inh -4.9, ADAM17 inh 0.9, PLCg1 inh 2.2, ADAM10 inh 0.1 and DDE Tn6 FP inh 5.2.
`CNC(=O)N(C1=NCC(C)(C)S1)c1ccc(F)c(Cl)c1` gave Tn7 DDE FP -4.4, PLCb3 inh 7.9, ADAM17 inh 9.2*, PLCg1 inh 2.2, ADAM10 inh 11.1, DDE Tn6 FP inh -8.6, ADAM10 counter 8.5 and ADAM17 confirm 5.8.
Screening CCn1c(CNc2ccc(Cl)cc2)nnc1SCC(=O)NCc1ccccc1 returned Tn7 DDE FP -0.4, PLCb3 inh -2.8, ADAM17 inh -9.4, PLCg1 inh -1.5, ADAM10 inh 0.7 and DDE Tn6 FP inh -5.2.
Screening O=C(Oc1cccc(NC(=O)c2cccs2)c1)c1cccc(S(=O)(=O)N2CCCC2)c1 returned Tn7 DDE FP -0.6, PLCb3 inh 3.2, ADAM17 inh 11.2*, PLCg1 inh 0.2, ADAM10 inh 17.8, DDE Tn6 FP inh -4.3, ADAM10 counter 26.5* and ADAM17 confirm 16.5*.
CC1(C)CN(c2ccc(N3CC(C)(C)C3=O)cc2)C1=O was read as Tn7 DDE FP 5.4, PLCb3 inh -3.6, ADAM17 inh -2.4, PLCg1 inh 3.6, ADAM10 inh -0.6 and DDE Tn6 FP inh -4.8.
Screening CCCCC1CCC(C(=O)N(CCOC)c2c(N)n(CC(C)C)c(=O)[nH]c2=O)CC1 (centres undefined) returned Tn7 DDE FP -2.0, PLCb3 inh 1.9, ADAM17 inh 9.3*, PLCg1 inh 14.5*, ADAM10 inh -9.1, DDE Tn6 FP inh 0.4, ADAM10 counter 2.9 and ADAM17 confirm 4.0.
For C=CCOc1ccc(CNc2nn[nH]n2)cc1 the results were Tn7 DDE FP -9.7, PLCb3 inh 2.4, ADAM17 inh 9.1*, PLCg1 inh 4.2, ADAM10 inh 16.8, DDE Tn6 FP inh 0.8, ADAM10 counter -15.2 and ADAM17 confirm -2.6.
CCn1c(SCC(=O)Nc2ncc(C(F)(F)F)cc2Cl)nnc1-c1cccc(C)c1 was read as Tn7 DDE FP -9.2, PLCb3 inh 4.8, ADAM17 inh 10.0*, PLCg1 inh 6.7, ADAM10 inh 3.6, DDE Tn6 FP inh -8.2, ADAM10 counter 1.4 and ADAM17 confirm 1.9.
`COc1ccccc1/C=C/C1C(C(=O)OCC(C)C)=C(C)N=C2SCCC(=O)N21` (centres undefined) gave Tn7 DDE FP -10.3, PLCb3 inh -7.3, ADAM17 inh 10.7*, PLCg1 inh 0.9, ADAM10 inh 14.7, DDE Tn6 FP inh -2.6, ADAM10 counter 19.6 and ADAM17 confirm 12.4*.
For O=C(NC(=S)NCc1ccco1)c1cccc(Cl)c1 the results were Tn7 DDE FP 2.2, PLCb3 inh -8.8, ADAM17 inh 5.1, PLCg1 inh -0.8, ADAM10 inh 3.7 and DDE Tn6 FP inh 1.9.
C#CCCN([C@H](C(=O)OC)C(C)CC)S(=O)(=O)c1ccccc1Br (some centres undefined) was read as Tn7 DDE FP 2.6, PLCb3 inh 1.8, ADAM17 inh 8.2, PLCg1 inh 2.9, ADAM10 inh 10.8 and DDE Tn6 FP inh 7.8.
For CCOC(=O)c1c(C)[nH]c(C)c1C(=O)CSc1nc2ccccc2c(=O)n1-c1ccc(F)cc1 the results were Tn7 DDE FP 5.0, PLCb3 inh -0.4, ADAM17 inh 10.2*, PLCg1 inh -0.9, ADAM10 inh 19.4, DDE Tn6 FP inh 4.3, ADAM10 counter 22.0* and ADAM17 confirm 14.6*.
COc1ccc2c(c1)OC[C@H]1[C@H]2N2C(=O)CN(Cc3ccc(Cl)cc3)C(=O)[C@@]2(C)[C@H]1c1ccccc1 was read as Tn7 DDE FP 4.2, PLCb3 inh -2.1, ADAM17 inh 9.9*, PLCg1 inh 2.9, ADAM10 inh 16.0, DDE Tn6 FP inh -1.8, ADAM10 counter 28.9* and ADAM17 confirm 13.3*.
`Cn1cnnc1SCC(=O)c1cccc([N+](=O)[O-])c1` gave Tn7 DDE FP -0.5, PLCb3 inh 9.3, ADAM17 inh 8.7*, PLCg1 inh 5.4, ADAM10 inh 9.8, DDE Tn6 FP inh -7.2, ADAM10 counter 2.5 and ADAM17 confirm 2.6.
CC(=O)N=c1sc2ccccc2n1C was read as Tn7 DDE FP 2.7, PLCb3 inh -1.8, ADAM17 inh -2.5, PLCg1 inh 3.7, ADAM10 inh -3.6 and DDE Tn6 FP inh 3.7.
